Measurements from article PMC11913021 (Journal of Medicinal Chemistry, 2024).
Read-outs that look alike come from different tables or passages of the source.

Assays:
Type in all cases: cell-based
[1] = tested on: PLD; experiment: PLD activity inhibition in A549 cells; conditions: read-out: IC50 for PLD inhibition
[2] = tested on: A549 cells; experiment: WST-1 cell viability assay, A549; conditions: read-out: IC50 of viability
Summary of the method: (§1)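 Cells grown in DMEM or RPMI 1640 with 10% FBS and 1% penicillin/streptomycin at 37 °C, 5% CO2. Seeded at 5 × 10^3 cells/well and held 24 h at 37 °C, then exposed to test compound for 48 h. WST-1 absorbance was read at 450 nm, in triplicate. IC50 was taken as the concentration giving 50% growth inhibition versus control.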

[3] = tested on: HCT116 cells; experiment: WST-1 cell viability assay, HCT116; conditions: read-out: IC50 of viability; HCT116, WST-1, 48 h
Summary of the method: as §1

Compound	IC50 [1] [µM]	IC50 ([2]; A549, WST-1, 48 h) [µM]	IC50 [3] [µM]	IC50 ([2]; Homo sapiens, A549, 48 h) [µM]
3,5-Bis(trifluoromethyl)phenyl 5-Fluoro-1H-indole-2-carboxylate [3ac]	3.1	50	> 50	–
C[C@@H](CN1CCC(n2c(=O)[nH]c3cc(Cl)ccc32)CC1)NC(=O)c1ccc2ccccc2c1 [VU0155069, reference compound]	–	–	–	18.5
N-(3,4-Dihydroxyphenyl)-5-fluoro-1H-indole-2-carboxamide [4c]	4.31	> 200	> 50	–
